# High-throughput results deposited in PubChem by Broad Institute.
# An excerpt weighted towards active compounds, which were near 2.9% of everything screened.
# E-sel inducer = induces E-selectin expression in human endothelial cells; HUVEC E-selectin immunofluorescence imaging; normalized: neutral wells 0, TNF-alpha wells 100; activation, % at 7.58 µM; AID 686992; P16581; 0.37% of 260,000 active;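 active = mean E-selectin-positive cell signal at least 10% of the positive control, reached in at least 60% of replicates, without over 20% cell loss; inconclusive = no rule given, readout overlaps actives, possibly toxicity-flagged; inactive = the rest, including those meeting only one limit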
# Target sequence (P16581 whole entry, looked up): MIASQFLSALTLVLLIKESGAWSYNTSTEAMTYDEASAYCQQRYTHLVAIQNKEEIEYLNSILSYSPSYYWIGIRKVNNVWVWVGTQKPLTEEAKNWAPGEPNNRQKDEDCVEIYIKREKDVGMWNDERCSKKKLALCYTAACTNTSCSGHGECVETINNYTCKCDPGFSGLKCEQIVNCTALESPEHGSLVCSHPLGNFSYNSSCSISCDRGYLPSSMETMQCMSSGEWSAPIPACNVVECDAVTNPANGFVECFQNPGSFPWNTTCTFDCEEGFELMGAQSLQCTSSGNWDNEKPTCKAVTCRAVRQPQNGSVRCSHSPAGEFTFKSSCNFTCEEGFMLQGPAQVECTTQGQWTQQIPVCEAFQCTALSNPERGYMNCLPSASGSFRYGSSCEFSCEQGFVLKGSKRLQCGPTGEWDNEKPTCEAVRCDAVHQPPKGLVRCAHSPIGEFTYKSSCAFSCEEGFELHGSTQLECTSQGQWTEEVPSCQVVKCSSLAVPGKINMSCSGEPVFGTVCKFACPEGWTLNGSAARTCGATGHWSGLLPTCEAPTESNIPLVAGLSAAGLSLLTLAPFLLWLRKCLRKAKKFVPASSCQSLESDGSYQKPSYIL
#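 Test system – human umbilical vein endothelial cells (HUVEC), E-selectin induction · Input – 3,000 HUVEC seeded per well · Buffer or medium – EGM-2, gelatin · Compound dosing – single-point compound dose · Detection – immunofluorescence imaging · Measure – percent E-selectin-positive cells · Controls – TNF-alpha high, DMSO low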
# DENV2 CPE rescue = DENV2-induced cell death inhibition | AID 651640 | CPE inhibition, % at 9.99 µM | 1.7% of 350,000 active | DENV2-infected cells, cytopathic effect rescue, plate reader; in the data active = CPE inhibition above about 20%, passing the limit was not always enough; inconclusive = no clear call, values can overlap the other calls; tested in BHK-21 cells
# SIRT5 block = blocks human SIRT5 desuccinylation of peptide; Q9NXA8; Purified SirT5, succinyl-peptide AMC, trypsin-coupled fluorescence; inhibition, % at 15 µM; 1.1% of 330,000 active; in the data active = inhibition above about 15%; inconclusive = no clear call, values can overlap the other calls
# Numbers stand for hits; - = inactive; ? = inconclusive; . = not tested or not shown; ! = a repeat was not active.
SMILES,E-sel inducer,DENV2 CPE rescue,SIRT5 block
CC(C)CNC(=O)C1(C)CCCN1C(=O)c1ccncc1 (stereo not drawn),-,-,.
COc1cc(NC(=O)c2nccn2C)cc(C(=O)Nc2cccc(C(F)(F)F)c2)c1,-,110.0!,-
O=C(C[C@@H]1CC[C@@H]2[C@H](COC[C@@H](O)CN2Cc2ccc(F)cc2)O1)NCCc1ccccc1,-,28,-
COc1ccc(S(=O)(=O)N(C)C[C@H]2OCCCC[C@H](C)Oc3ccc(NC(=O)Cc4ccccc4)cc3C(=O)N([C@@H](C)CO)C[C@@H]2C)cc1,-,27.2,-
COc1cc(N(C)C)ccc1C=c1c2ccccc2n2c1cc(-c1ccccc1)[n+]2C,160,-,-
Cc1ccc(C(=O)N(C)CC(=O)Nc2ccc(Cl)c(C(F)(F)F)c2)cc1S(=O)(=O)N1CCCCC1,.,-,19.4
CCOc1ccc(S(=O)(=O)NCCC(=O)NCC2(N3CCCCC3)CCCCC2)cc1,-,-,-
CN(C)C(=O)C[C@@H]1CC[C@@H]2[C@H](COC[C@@H](O)CN2CC2CCCCC2)O1,-,-,-
COc1ccccc1-c1ccc2c(c1)O[C@H](CN(C)S(=O)(=O)c1ccccc1)[C@@H](C)CN([C@@H](C)CO)S2(=O)=O,-,-,20
COc1ccc(S(=O)(=O)N2CCOC2CNC(=O)C(=O)NCCCN2CCOCC2)cc1C (stereo not drawn),-,-,-
O=C(O)CCCCCN1C(=O)/C(=C\c2cn(-c3ccccc3)nc2-c2cccs2)SC1=S,.,60,-
O=C(CN1C(=O)S/C(=C/c2cccs2)C1=O)N1CCCC1,.,-,-
CCCC#Cc1ccc([C@@H]2[C@@H](CO)N3CCCCN(Cc4cncnc4)C[C@H]23)cc1,-,.,-
Cc1ccc(S(=O)(=O)N(C)C[C@H]2OCCCC[C@@H](C)Oc3ccc(NC(=O)Nc4c(C)noc4C)cc3C(=O)N([C@H](C)CO)C[C@@H]2C)cc1,.,-,-
C[C@@H]1CN([C@H](C)CO)C(=O)c2cc(C#CC3(O)CCCC3)cnc2O[C@@H]1CN(C)C,-,?,-
O=C(CC1CC2CCC1C2)N1CCN(S(=O)(=O)c2ccccc2[N+](=O)[O-])CC1 (stereo not drawn),-,-,-
CCc1ccc([C@H]2[C@@H]3C(=O)C[C@@H]4C(=O)NC(=O)[C@@H]4[C@@H]3CN2S(=O)(=O)c2ccc(C)cc2)cc1,-,-,-
COc1cc(CCc2ccccc2)c(C(=O)O)c(O)c1C/C=C(/C)CCC=C(C)C,-,?,32
COc1ccc2c(c1)sc(N)[n+]2Cc1cc(C)cc2cccnc12,-,71,-
CN(N=Cc1ccccc1)C(=S)Nc1ccccc1,.,-,-
O=C(C[C@H]1C=C[C@H](NS(=O)(=O)c2ccccc2)[C@H](CO)O1)N1CCC(Cc2ccccc2)CC1,-,96,-
CC(O)[C@H]1CN=C(N)N1CC(C)(C)C (stereo partly drawn),-,-,.
Nc1[nH]c(C(=O)c2ccccc2)c(-c2ccc(Cl)cc2)c1C(=O)c1c[nH]c2ccc(F)cc12,-,-,-
COC(=O)[C@]12CCCCC=C1N(CCC1=CCCCC1)C(=O)[C@H](CC(=O)NCc1cccc(C(F)(F)F)c1)C2,-,51,-
Nc1nc(=S)c2[nH]c(=S)[nH]c2[nH]1,-,-,.
SMILES,E-sel inducer,DENV2 CPE rescue,SIRT5 block
CO[C@H]1CN(C)C(=O)c2cc(NC(=O)c3cnccn3)ccc2OC[C@@H](C)N(C(=O)C2CC2)C[C@H]1C,-,?,-
Cc1ccnc(NC(=O)c2ccc(OCC3CCCO3)cc2)c1 (stereo not drawn),.,-,-
O=C(C[C@@H]1CC[C@H]2[C@@H](COC[C@H](O)CN2Cc2ccc(F)cc2)O1)NCCc1ccccc1,-,-,-
COc1ccc(CN(C)C[C@@H]2Oc3ccc(NS(=O)(=O)c4ccc(F)cc4)cc3CC(=O)N([C@H](C)CO)C[C@@H]2C)cc1,-,23,-
COc1ccc(S(=O)(=O)N(C)C[C@@H]2Oc3ccc(NC(=O)Nc4ccccc4)cc3C(=O)N([C@@H](C)CO)C[C@H]2C)cc1,-,35,-
CC1=NN(c2ccccc2)C(=O)C1/C=C1\NC(=S)NC1=O (stereo not drawn),.,-,15
CNc1ccccc1C(=O)OCC(=O)c1ccccc1,.,32.0,-
O=C(C[C@H]1CC[C@H]2NC[C@H](O)COC[C@@H]2O1)NCCc1ccccc1,-,36,-
CC1(C)OC2CC3C4CC(F)C5=CC(=O)C=CC5(C)C4(F)C(O)CC3(C)C2(C(=O)CO)O1 (stereo not drawn),-,-,17.5
O=C(C[C@@H]1C=C[C@@H](NS(=O)(=O)c2ccccc2)[C@H](CO)O1)N1CCC(Cc2ccccc2)CC1,-,?,-
Oc1ccc(C[C@@H]2CNCCN2CCc2cc(C(F)(F)F)cc(C(F)(F)F)c2)cc1,-,-,.
Nc1ccn([C@@H]2O[C@H](C(=O)NCC(F)(F)F)[C@@H](O)[C@H]2O)c(=O)n1,-,?,-
Nc1nccc(N2CCCCC2)n1,-,-,-
O=C(O)c1ccc(CNCc2cccc(Oc3ccccc3)c2)cc1,-,-,-
CCOC(=O)c1cc(C(=O)OCC)cc(-n2cc(O)c(C(=O)OCC)n2)c1,.,-,-
CC(=O)Nc1cccc(-c2nc3ccccc3n2C(C(=O)NC(C)(C)C)C2CC2)c1 (stereo not drawn),-,-,-
CN1[C@@H]2Cn3c(ccc(-c4ccncc4)c3=O)[C@H]1[C@@H](C(=O)N1CCC(Cc3ccccc3)CC1)[C@@H]2CO,-,-,-
CCOc1ccc(CC(=O)N/N=C(\C)c2cccnc2)cc1OCC,-,78,-
CN(C)Cc1cn(CC[C@@H]2CC[C@H](N)[C@H](CO)O2)nn1,-,-,20.6
CC(=O)Nc1cccc(C(=O)NC2CCCc3c2cnn3-c2ccc(C(C)(C)C)cc2)c1 (stereo not drawn),-,?,-
C/C=C/c1ccc(C2[C@H]3CNC[C@@H]2N3Cc2cc(F)ccc2F)cc1 (stereo partly drawn),-,-,-
Cc1ccccc1C(=O)OC(C)CN1CCN(C)CC1 (stereo not drawn),.,-,-
CO[C@@H]1CN(C)C(=O)c2cc(NC(=O)c3ccc4c(c3)OCO4)ccc2OC[C@@H](C)N(CC2CC2)C[C@H]1C,-,-,-
O=[N+]([O-])c1cc([N+](=O)[O-])c(Oc2cc(F)cc(F)c2)cc1NN1CCCCC1,-,25,.
CCOC(=O)Cn1c(=O)oc2cc(S(=O)(=O)NC3CCCc4ccccc43)ccc21 (stereo not drawn),-,27,-
Cc1ccccc1S(=O)(=O)NCC[C@H]1CC[C@H](NC(=O)C2CCCC2)[C@@H](CO)O1,-,-,-
